Reference: ChEMBL document CHEMBL4689842, “EUbOPEN Chemogenomics Library wave 1” (2021)

Columns and labels:
[1] = system: HEK-293T; assay: Incucyte cell viability with HEK293T; type: toxicity, cell-based; conditions: human, 10 µM, compound concentration 10 uM; note: filed as whole numbers so only -1 and 0 and 1 occur
[2] = system: U2OS; assay: Multiplex assay against U2OS; type: toxicity, cell-based; conditions: human
In short: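 Hoechst33342, BioTracker Green Microtubule Cytoskeleton Dye, MitoTracker Red and Annexin V Alexa Fluor 680 were added to live cells at seeding, and imaging on a CQ1 microscope at 37°C and 5% CO2 followed compound addition. Gating by CellPathfinder machine learning separated cells into Hoechst high-intensity objects or normal cells, then normal cells into healthy, pyknosed or fragmented nuclei, then pyknosed cells into mitotic or apoptotic. Per cents of healthy-nucleus cells are reported for the tubulin, mitochondrial-mass and membrane-permeability phenotypes.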

[3] = 12 h, 1 µM, compound concentration 1 uM, replicate 1
[4] = 12 h, 1 µM, compound concentration 1 uM, replicate 2
[5] = 12 h, 10 µM, compound concentration 10 uM, replicate 1
[6] = 12 h, 10 µM, compound concentration 10 uM, replicate 2
[7] = 24 h, 1 µM, compound concentration 1 uM, replicate 1
[8] = 24 h, 1 µM, compound concentration 1 uM, replicate 2
[9] = 24 h, 10 µM, compound concentration 10 uM, replicate 1
[10] = 24 h, 10 µM, compound concentration 10 uM, replicate 2
[11] = 48 h, 1 µM, compound concentration 1 uM, replicate 1
[12] = 48 h, 1 µM, compound concentration 1 uM, replicate 2
[13] = 48 h, 10 µM, compound concentration 10 uM, replicate 1
[14] = 48 h, 10 µM, compound concentration 10 uM, replicate 2

Compound: CCCCCNC(=N)N/N=C/c1c[nH]c2ccc(OC)cc12.O=C(O)/C=C\C(=O)O [TEGASEROD MALEATE]
- Growth Rate ([1]; 0 h, replicate number 2, timepoint 0 hours): 1
- Growth Rate ([1]; 6 h, replicate number 1, timepoint 6 hours): 0
- Growth Rate ([1]; 12 h, replicate number 1, timepoint 12 hours): 0
- Growth Rate ([1]; 18 h, replicate number 1, timepoint 18 hours): 0
- Growth Rate ([1]; 24 h, replicate number 1, timepoint 24 hours): 0
- Population Apoptotic (%) [2, 3]: 66%
- Population Fragmented Nuclei (%) [2, 3]: 12%
- Population Healthy Nuclei (%) [2, 3]: 75%
- Population Hoechst High Intensity Objects (%) [2, 3]: 8%
- Population Membrane Permeable-Phenotype (%) [2, 3]: 4%
- Population Mitochondria Different-Phenotype (%) [2, 3]: 16%
- Population Mitotic Cells (%) [2, 3]: 33%
- Population Normal (%) [2, 3]: 91%
- Population Pyknosed Nuclei (%) [2, 3]: 11%
- Population Tubulin-Different-Phenotype (%) [2, 3]: 10%
- Total Cell Count [2, 3]: 73
- Population Apoptotic (%) [2, 4]: 20%
- Population Healthy Nuclei (%) [2, 4]: 79%
- Population Hoechst High Intensity Objects (%) [2, 4]: 3%
- Population Mitochondria Different-Phenotype (%) [2, 4]: 22%
- Population Mitotic Cells (%) [2, 4]: 80%
- Population Normal (%) [2, 4]: 96%
- Population Pyknosed Nuclei (%) [2, 4]: 8%
- Population Tubulin-Different-Phenotype (%) [2, 4]: 14%
- Total Cell Count [2, 4]: 74
- Population Apoptotic (%) [2, 5]: 92%
- Population Fragmented Nuclei (%) [2, 5]: 36%
- Population Healthy Nuclei (%) [2, 5]: 0%
- Population Hoechst High Intensity Objects (%) [2, 5]: 12%
- Population Membrane Permeable-Phenotype (%) [2, 5]: 100%
- Population Mitochondria Different-Phenotype (%) [2, 5]: 100%
- Population Mitotic Cells (%) [2, 5]: 7%
- Population Normal (%) [2, 5]: 87%
- Population Pyknosed Nuclei (%) [2, 5]: 62%
- Population Tubulin-Different-Phenotype (%) [2, 5]: 100%
- Total Cell Count [2, 5]: 167
- Population Apoptotic (%) [2, 6]: 100%
- Population Fragmented Nuclei (%) [2, 6]: 22%
- Population Healthy Nuclei (%) [2, 6]: 3%
- Population Hoechst High Intensity Objects (%) [2, 6]: 35%
- Population Mitotic Cells (%) [2, 6]: 0%
- Population Normal (%) [2, 6]: 64%
- Population Pyknosed Nuclei (%) [2, 6]: 73%
- Total Cell Count [2, 6]: 64
- Population Apoptotic (%) [2, 7]: 47%
- Population Fragmented Nuclei (%) [2, 7]: 9%
- Population Healthy Nuclei (%) [2, 7]: 78%
- Population Hoechst High Intensity Objects (%) [2, 7]: 4%
- Population Membrane Permeable-Phenotype (%) [2, 7]: 6%
- Population Mitochondria Different-Phenotype (%) [2, 7]: 13%
- Population Mitotic Cells (%) [2, 7]: 52%
- Population Normal (%) [2, 7]: 95%
- Population Pyknosed Nuclei (%) [2, 7]: 12%
- Population Tubulin-Different-Phenotype (%) [2, 7]: 13%
- Total Cell Count [2, 7]: 88
- Population Apoptotic (%) [2, 8]: 87%
- Population Fragmented Nuclei (%) [2, 8]: 10%
- Population Healthy Nuclei (%) [2, 8]: 77%
- Population Hoechst High Intensity Objects (%) [2, 8]: 5%
- Population Membrane Permeable-Phenotype (%) [2, 8]: 5%
- Population Mitochondria Different-Phenotype (%) [2, 8]: 21%
- Population Mitotic Cells (%) [2, 8]: 12%
- Population Normal (%) [2, 8]: 94%
- Population Tubulin-Different-Phenotype (%) [2, 8]: 7%
- Total Cell Count [2, 8]: 89
- Population Apoptotic (%) [2, 9]: 85%
- Population Fragmented Nuclei (%) [2, 9]: 42%
- Population Healthy Nuclei (%) [2, 9]: 1%
- Population Hoechst High Intensity Objects (%) [2, 9]: 16%
- Population Membrane Permeable-Phenotype (%) [2, 9]: 100%
- Population Mitochondria Different-Phenotype (%) [2, 9]: 100%
- Population Mitotic Cells (%) [2, 9]: 14%
- Population Normal (%) [2, 9]: 83%
- Population Pyknosed Nuclei (%) [2, 9]: 56%
- Population Tubulin-Different-Phenotype (%) [2, 9]: 100%
- Total Cell Count [2, 9]: 180
- Population Apoptotic (%) [2, 10]: 100%
- Population Fragmented Nuclei (%) [2, 10]: 44%
- Population Healthy Nuclei (%) [2, 10]: 26%
- Population Hoechst High Intensity Objects (%) [2, 10]: 39%
- Population Mitotic Cells (%) [2, 10]: 0%
- Population Normal (%) [2, 10]: 60%
- Population Pyknosed Nuclei (%) [2, 10]: 28%
- Total Cell Count [2, 10]: 70
- Population Apoptotic (%) [2, 11]: 44%
- Population Fragmented Nuclei (%) [2, 11]: 7%
- Population Healthy Nuclei (%) [2, 11]: 85%
- Population Hoechst High Intensity Objects (%) [2, 11]: 3%
- Population Membrane Permeable-Phenotype (%) [2, 11]: 2%
- Population Mitochondria Different-Phenotype (%) [2, 11]: 11%
- Population Mitotic Cells (%) [2, 11]: 55%
- Population Normal (%) [2, 11]: 96%
- Population Pyknosed Nuclei (%) [2, 11]: 7%
- Population Tubulin-Different-Phenotype (%) [2, 11]: 7%
- Total Cell Count [2, 11]: 112
- Population Apoptotic (%) [2, 12]: 35%
- Population Fragmented Nuclei (%) [2, 12]: 10%
- Population Healthy Nuclei (%) [2, 12]: 75%
- Population Hoechst High Intensity Objects (%) [2, 12]: 1%
- Population Membrane Permeable-Phenotype (%) [2, 12]: 6%
- Population Mitochondria Different-Phenotype (%) [2, 12]: 17%
- Population Mitotic Cells (%) [2, 12]: 64%
- Population Normal (%) [2, 12]: 98%
- Population Pyknosed Nuclei (%) [2, 12]: 13%
- Population Tubulin-Different-Phenotype (%) [2, 12]: 10%
- Total Cell Count [2, 12]: 110
- Population Apoptotic (%) [2, 13]: 91%
- Population Fragmented Nuclei (%) [2, 13]: 50%
- Population Healthy Nuclei (%) [2, 13]: 1%
- Population Hoechst High Intensity Objects (%) [2, 13]: 14%
- Population Membrane Permeable-Phenotype (%) [2, 13]: 100%
- Population Mitochondria Different-Phenotype (%) [2, 13]: 100%
- Population Mitotic Cells (%) [2, 13]: 8%
- Population Normal (%) [2, 13]: 85%
- Population Pyknosed Nuclei (%) [2, 13]: 48%
- Population Tubulin-Different-Phenotype (%) [2, 13]: 100%
- Total Cell Count [2, 13]: 260
- Population Apoptotic (%) [2, 14]: 100%
- Population Fragmented Nuclei (%) [2, 14]: 64%
- Population Healthy Nuclei (%) [2, 14]: 24%
- Population Hoechst High Intensity Objects (%) [2, 14]: 39%
- Population Membrane Permeable-Phenotype (%) [2, 14]: 90%
- Population Mitochondria Different-Phenotype (%) [2, 14]: 90%
- Population Mitotic Cells (%) [2, 14]: 0%
- Population Normal (%) [2, 14]: 60%
- Population Pyknosed Nuclei (%) [2, 14]: 11%
- Population Tubulin-Different-Phenotype (%) [2, 14]: 90%
- Total Cell Count [2, 14]: 103
